# CHO parental Ca: signal in parental CHO cells, OX1R antagonist counter-screen; parental CHO-K1, ATP-induced calcium, Fluo-8 fluorescence; inhibition, % at 5.6 µM; 330,000 tested, 0.63% active; AID 463079;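 active means inhibition above that plate's mean sample inhibition plus 3 SD, cut at about 26% in these data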
#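 Measured by: calcium-sensitive Fluo-8 fluorescence / Test system: CHO parental line / Controls: ATP-challenged DMSO wells low, unchallenged DMSO wells high / Measure: % inhibition / Compound: single nominal dose of 5.6 µM per compound / Replicates: single well per compound, no replicates / Reagent: ATP as calcium-mobilizing challenge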
# TAAR1 ag: agonists of human TAAR1. CHO RD-HGA16 TAAR1, Fluo-8 calcium fluorescence; vehicle wells 0%, saturating PEA agonist 100%. AID 624467. Q96RJ0. 360,000 tested, 0.99% active. activation, % at 3 µM;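 active means activation above the mean activation of all test compounds in the run plus 3 SD, cut at about 38% in these data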
# Target sequence (Q96RJ0 whole entry, looked up): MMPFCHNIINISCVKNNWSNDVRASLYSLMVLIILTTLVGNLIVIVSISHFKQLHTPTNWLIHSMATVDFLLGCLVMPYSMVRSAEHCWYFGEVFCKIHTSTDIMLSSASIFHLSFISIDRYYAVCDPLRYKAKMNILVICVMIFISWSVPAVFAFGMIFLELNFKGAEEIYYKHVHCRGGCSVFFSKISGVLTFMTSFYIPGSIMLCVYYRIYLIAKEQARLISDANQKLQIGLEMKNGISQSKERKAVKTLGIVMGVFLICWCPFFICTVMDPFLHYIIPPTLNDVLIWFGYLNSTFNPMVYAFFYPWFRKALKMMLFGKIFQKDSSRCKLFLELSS
#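 Signal – calcium-sensitive Fluo-8 signal, excitation 470-495, emission 515-575 nm · System – RD-HGA16 (CHO) cells co-expressing Gα16 and hTAAR1 · Incubation – 17-24 h seeding, 75 min 37 °C dye, 30 min RT · Compound dosing – 3 µM single concentration · Repeats – no replicates (n 1)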
# TAAR1 antag: human TAAR1 antagonism; Q96RJ0; CHO RD-HGA16 TAAR1, Fluo-8 calcium fluorescence, antagonist; inhibition, % at 3 µM; 360,000 tested, 1.5% active; AID 624466;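 active means inhibition above a per-plate cutoff, the mean inhibition of test compounds on that plate plus 3 SD, cut at about 49% in these data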
#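 Assay system: RD-HGA16 CHO cells with stable hTAAR1 and Gα16 / Reagent: EC80 β-phenethylamine stimulus / Doses: 3 µM, single point / Timing: dye loading 75 min at 37 °C, then 30 min room temperature / Measured by: Fluo-8 intracellular calcium dye fluorescence, real-time kinetic reads / Controls: vehicle wells and EC80 agonist wells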
# OX1R antag-1: antagonists of human orexin 1 receptor | O43613 | CHO/OX1R cells, Fluo-8 calcium fluorescence, orexin A | inhibition, % at 5 µM | 330,000 tested, 0.43% active;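 active means inhibition above its plate's threshold, mean inhibition of all tested compounds on the plate plus 3 SD, cut at about 37% in these data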
# GPR7 antag: human neuropeptides B/W receptor 1 antagonism; P48145; GPR7-expressing cells, fluorescence antagonist assay; inhibition, % at 4.4 µM; 290,000 tested, 1.1% active; AID 1861; in the data active means inhibition above about 16%, passing the limit was not always enough;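 further: cells stimulated with the agonist NPW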
# Target sequence (P48145 whole entry, looked up): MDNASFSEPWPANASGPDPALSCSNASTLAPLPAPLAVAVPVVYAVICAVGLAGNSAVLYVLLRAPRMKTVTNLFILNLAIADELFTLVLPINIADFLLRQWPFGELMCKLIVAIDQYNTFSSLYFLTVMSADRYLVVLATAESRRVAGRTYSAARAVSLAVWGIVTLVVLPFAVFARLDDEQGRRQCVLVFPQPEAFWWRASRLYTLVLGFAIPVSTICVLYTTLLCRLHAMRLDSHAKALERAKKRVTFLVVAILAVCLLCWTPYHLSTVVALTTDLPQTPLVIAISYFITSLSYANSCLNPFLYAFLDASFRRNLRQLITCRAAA
# OX1R antag-2: OX1R (human) antagonism. O43613. OX1R-expressing cells, FRET antagonist read-out. inhibition, % at 6.6 µM. 330,000 tested, 1.8% active; in the data active means inhibition mostly above about 38%, no sharp cut-off; inactive means mostly below about 40%
# GPR7 antag conf: human GPR7 antagonism, confirmation assay; inhibition, % at 4.4 µM; 2,400 tested, 52% active; shares compounds with GPR7 antag; GPR7-expressing cells, calcium fluorescence antagonist mode; in the data active means inhibition above about 24%;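 further: stimulated with the GPR7 agonist NPW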
# MCHR1 antag: MCHR1 (human) antagonism in GPR7 counter-screen. shares compounds with GPR7 antag. MCHR1-expressing cells, fluorescence antagonist assay. inhibition, % at 4.4 µM. 2,400 tested, 62% active. AID 2148; in the data active means inhibition above about 22%
# Hits are given with their value; 0 = inactive; - = no result given. A selection: hits, their analogues and other compounds. The true share with any hit is near 4.6%.
SMILES,CHO parental Ca,TAAR1 ag,TAAR1 antag,OX1R antag-1,GPR7 antag,OX1R antag-2,GPR7 antag conf,MCHR1 antag
CCCN(CCC)CCOc1cc(C)ccc1C(C)C,0,0,0,0,24,0,31,0
Cc1sc(NC(=O)c2ccco2)c(CN2CCN(c3ccccn3)CC2)c1C,0,-,-,0,32,0,0,49
CN(Cc1ccccc1C#N)S(=O)(=O)c1cccs1,0,0,0,0,0,0,-,-
N#CCN1C(=O)NC2(CCCc3sccc32)C1=O (centres undefined),0,0,0,0,0,0,-,-
CC(=O)c1ccc(-n2nnnc2SCC(=O)N2CCc3ccccc3C2)cc1,-,0,0,-,29,-,0,0
CCC(C)CCN1C(Nc2ccccc2)=NC[C@@H]1Cc1ccccc1 (some centres undefined),0,0,0,0,-,0,-,0
CCCCNC(=O)c1c(CSc2ccccc2)noc1C(=O)NCc1ccccc1,0,0,0,0,-,0,-,-
Cc1cc(C(=O)CN2C(=O)c3ccccc3S2(=O)=O)c(C)n1C(C)C,0,0,0,0,-,0,-,-
O=C(Nc1ccsc1C(=O)O)c1ccc(Cl)cc1,0,0,0,0,46,0,0,0
CCNC(=O)N1CCN(c2ccc(N3CCN(C(=O)NCC)[C@@H](C)C3)c(C)c2)[C@@H](C)C1,-,0,0,-,-,-,-,-
O=S(=O)(Nc1ccc(Br)cc1)N1CCOCC1,0,0,0,0,0,0,-,-
COc1cc(C(=O)NCCNc2nc3c(C)cccc3cc2C#N)cc(OC)c1OC,-,0,0,-,-,-,-,-
CCOC(=O)c1ccc(N2CCCCC2)c(NS(=O)(=O)c2ccc(C)cc2)c1,0,0,0,0,25,0,0,62
CS(=O)(=O)N(Cc1ccc(Cl)cc1)c1ccc(C(=O)N2CCN(c3ccccc3)CC2)cc1,34,0,0,0,21,0,38,46
CN(C)C(=O)C[C@@H]1C=C[C@@H](NC(=O)C2CCC2)[C@@H](CO)O1,-,0,0,-,-,-,-,-
Nc1nc2n(n1)C(c1cccc(Br)c1)CC(c1ccc(F)cc1)N2 (centres undefined),0,0,0,0,34.7,0,0,0
COC(=O)CCC(=O)NC(=S)Nc1ccc(S(=O)(=O)N2CCCC2)cc1,0,0,0,0,0,0,-,-
O=C(Oc1ccc(C(=S)N2CCOCC2)cc1)c1ccccc1,0,0,0,0,41.6,0,26.2,0
OC(CN1CCN(c2ccccc2F)CC1)c1ccc(F)cc1 (centres undefined),0,0,0,0,0,0,-,-
CCOc1cc(S(=O)(=O)N2CCCCC2)ccc1Cl,0,0,0,0,25,0,0,28
CC(C)NC(=O)c1cnc(N2CCN(c3ccccn3)CC2)c2ccccc12,0,0,0,0,0,0,-,-
O=C(COc1ccccc1)Nc1ccc(OC(F)(F)C(F)F)c(NC(=O)COc2ccccc2)c1,0,0,0,0,0,0,-,-
COc1ccc(CSc2nnnn2-c2ccc(C(N)=O)cc2)cc1[N+](=O)[O-],0,0,0,0,36,0,0,39
Nc1[nH]c(C(=O)c2ccc(Br)cc2)c(-c2ccc(Cl)cc2[N+](=O)[O-])c1C(=O)NCCc1c[nH]c2ccccc12,-,0,0,-,-,-,-,-
OC1(c2ccccc2)CCN(Cc2ccccc2)C2CCCCC21 (centres undefined),0,0,0,0,33.8,0,0,0
SMILES,CHO parental Ca,TAAR1 ag,TAAR1 antag,OX1R antag-1,GPR7 antag,OX1R antag-2,GPR7 antag conf,MCHR1 antag
CC(=O)c1ccc(N2CCN(S(=O)(=O)c3ccc4c5c3CC(=O)N5CC(C)S4)CC2)cc1 (centres undefined),0,-,-,0,25,0,0,41
O=C(Nc1nc(-c2cccs2)cs1)c1ccco1,0,0,0,0,0,0,-,-
O=C(NCc1cccs1)c1ccc(CS(=O)Cc2cccc(Cl)c2)o1 (centres undefined),0,0,0,0,0,0,-,-
COc1ccc(N2CCOCC2)c(NC(=O)c2cccnc2)c1,0,0,0,0,0,0,-,-
C=CCCC(=O)N1CCCC(C(=O)c2cccc(OC)c2)C1 (centres undefined),0,0,0,0,0,0,-,-
COc1ccc2c(c1)sc(N)[n+]2Cc1cc(C)cc2cccnc12,0,0,0,0,38,0,41,57
O=C1c2ccccc2C(=O)N1CC1=CCS(=O)(=O)C1,0,0,0,0,0,0,-,-
CCOC(=O)c1c(C)[nH]c(C)c1C(=O)COC(=O)/C=C/c1cccc(Cl)c1,0,0,0,0,0,0,-,-
COC(=O)CSc1nc2ccc(NC(=O)CSc3nnnn3Cc3ccccc3)cc2s1,51,0,0,51,37,0,64,55
Nc1[nH]c(C(=O)c2ccccc2)c(-c2ccccc2C(F)(F)F)c1C(=O)c1cccs1,-,0,0,-,-,-,-,-
CCCCCCCN1C(Nc2ccccc2)=NC[C@@H]1Cc1ccccc1,0,0,0,0,49.7,0,48.3,48.0
CCN1CCN(S(=O)(=O)c2cccc3nsnc23)CC1,0,0,0,0,0,0,-,-
CC1CCc2c(sc(NC(=O)CSc3nc4c(c(C(F)(F)F)n3)CCc3ccccc3-4)c2C(N)=O)C1 (centres undefined),0,0,0,0,0,0,-,-
O=C(Nc1cccc2ccccc12)c1ccccc1,0,0,0,0,0,0,-,-
Nc1[nH]c(C(=O)c2ccccc2)c(-c2ccc(Br)cc2)c1C(=O)c1ccccc1,-,0,0,-,-,-,-,-
CC1=NC2=CC=CC3=NC(C(Cl)(Cl)Cl)=NC(=N1)N23,-,0,0,-,-,-,-,-
O=C1NC(=S)S/C1=C\c1coc2ccc(O)cc2c1=O,0,0,0,0,21,0,0,0
N#Cc1nc(COc2ccc(-c3ccccc3)cc2)oc1NCCCN1CCOCC1,0,0,0,0,24,0,41,56
CCOc1ccc(N=C(/C(C(=O)C(=O)N2CCOCC2)=C(/O)c2ccccc2)c2ccccc2)cc1,0,0,0,0,0,0,-,-
O=[N+]([O-])c1c(Nc2ccc(O)cc2)cc(Cl)c2nonc12,61.2,0,62.7,75.6,83.2,99.4,94.0,101.8
COc1ccc(N2CCN(c3oc(COc4ccc(Cl)cc4)nc3C#N)CC2)cc1,0,0,0,0,39,0,40,33
Cc1cc(Cl)ccc1OCCCC(=O)NNC(=O)c1ccncc1,0,0,0,0,-,0,-,-
Cn1nc(C(=O)OCCN2C(=O)c3ccccc3C2=O)c2ccccc2c1=O,0,0,0,0,0,0,-,-
O=C1NC(c2ccc(Br)cc2)c2c(-c3ccccc3)n[nH]c21 (centres undefined),-,0,0,-,-,-,-,-

# Screening data as filed in PubChem.
